Screens: PubChem BioAssay, The Scripps Research Institute Molecular Screening Center
The list is not random: actives were taken first. Their share in the collection is about 2.3%.
TAAR1 antagonist: human TAAR1 antagonists, primary screen, Fluo-8 calcium fluorescence, CHO RD-HGA16 cells. Trace amine-associated receptor 1 (Homo sapiens), Q96RJ0. antagonist. inhibition, % at 3 µM. actives 1.5% (n = 360,000);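 active = inhibition above a per-plate cutoff, the mean inhibition of test compounds on that plate plus 3 SD, cut at about 49% in these data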;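 note: 0% = DMSO plus EC80 beta-PEA response and 100% = DMSO alone without agonist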
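Test system: hTAAR1-expressing CHO RD-HGA16 cells, Gα16-coupled; Probe or stimulus: EC80 β-phenethylamine stimulus; Compound dosing: single nominal final test compound concentration of 3 µM; Timing: 140 s kinetic read after compound, 140 s after agonist; Signal: Fluo-8 calcium-sensitive fluorescence; Measure: % inhibition of agonist calcium response; Controls: DMSO and EC80 PEA controls.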
OXTR agonist: human OXTR agonists, primary screen, fluorescence, CHO-OTR cells, Fluo-8 calcium | Oxytocin receptor (Homo sapiens), P30559 | Fluo-8 calcium fluorescence; normalized: DMSO 0%, oxytocin 100% | activation, % at 3 µM | actives 0.32% (n = 320,000) | AID 2435, 2010;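 active = activation above the mean of all tested compounds plus 3 SD, cutoff set per screening run, cut at about 20% in these data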;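 note: peak over basal fluorescence ratio from a 100 s FLIPR kinetic read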
TAAR1 ag: human TAAR1 agonists, primary screen, Fluo-8 calcium fluorescence, CHO RD-HGA16 cells. actives 0.99% (n = 360,000). vehicle wells 0%, saturating PEA agonist 100%. activation, % at 3 µM;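 active = activation above the mean activation of all test compounds in the run plus 3 SD, cut at about 38% in these data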
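System: CHO-derived RD-HGA16 cells with stable Gα16 and human TAAR1 / Times: 17-24 h plating, Fluo-8 75 min 37 °C, 30 min RT / Technique: calcium-sensitive Fluo-8 signal, excitation 470-495, emission 515-575 nm / Measure: % activation relative to PEA EC100 response / Benchmarks: DMSO and PEA EC100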
OXTR potentiator: human OXTR potentiators, primary screen, fluorescence, CHO-OTR cells, Fluo-8 calcium | actives 0.061% (n = 320,000) | Oxytocin receptor (Homo sapiens), P30559 | activation, % at 3 µM | Fluo-8 calcium fluorescence, potentiator mode; 0% = oxytocin EC15, 100% = EC100;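 active = activation above that plate's cutoff, the mean activation of tested compounds plus 3 SD, cut at about 6.6% in these data, passing the limit was not always enough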;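 note: 100% uses oxytocin at 75 nM as the full agonist control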
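test system = CHO-OTR cells, human receptor | compound = single-point 3.0 µM | schedule = 6 min compound pre-incubation at room temperature, 100 s kinetic read | signal = Fluo-8 no-wash calcium dye fluorescence, excitation 470-495 nm, emission 515-575 nm | repeats = single well per compound, singlicate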
V1R ag counter: agonists of human V1a receptor, primary screen, counter-screen for OXTR agonist project, fluorescence, CHO-V1R cells; Vasopressin V1a receptor (Homo sapiens), P37288; Fluo-8 calcium fluorescence, agonist mode; 0% DMSO, 100% 3 nM vasopressin; activation, % at 3 µM; actives 0.25% (n = 320,000); AID 2797, 2010;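 active = activation above the mean activation of all tested compounds plus 3 SD, per screening run, cut at about 20% in these data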;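 note: signal is peak over basal fluorescence ratio across a 100 second FLIPR read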
Target sequence (P37288 whole entry, looked up): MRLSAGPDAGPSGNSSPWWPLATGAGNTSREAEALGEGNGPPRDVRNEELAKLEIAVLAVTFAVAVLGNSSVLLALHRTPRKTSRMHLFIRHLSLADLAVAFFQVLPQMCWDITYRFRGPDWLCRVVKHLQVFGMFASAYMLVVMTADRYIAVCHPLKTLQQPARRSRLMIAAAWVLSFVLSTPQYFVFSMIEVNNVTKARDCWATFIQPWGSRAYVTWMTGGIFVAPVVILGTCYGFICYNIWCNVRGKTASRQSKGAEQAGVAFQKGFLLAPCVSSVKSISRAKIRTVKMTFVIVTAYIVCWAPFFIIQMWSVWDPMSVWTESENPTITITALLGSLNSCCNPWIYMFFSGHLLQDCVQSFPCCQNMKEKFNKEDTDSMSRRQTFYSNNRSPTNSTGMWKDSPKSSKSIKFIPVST
TAAR1 nonsel count: nonselective antagonists in TAAR1 counter-screen cells, counter-screen for hTAAR1 antagonist project, cell-based, fluorescence, calcium. shares compounds with TAAR1 antagonist. counterscreen cell line, antagonist mode. inhibition, % at 3 µM. actives 77% (n = 2,400). AID 651780, 2012; in the data active = inhibition above about 22%;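 note: CHO-Ga16 host cells stimulated with ATP at an EC80 level; 0% = agonist EC80 plus vehicle and 100% = vehicle without agonist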
TAAR1 antag conf: human TAAR1 antagonists, retest of hits, confirmation, cell-based, fluorescence; shares compounds with TAAR1 antagonist; TAAR1-expressing cells, fluorescence antagonist read-out; inhibition, % at 3 µM; actives 40% (n = 2,400); in the data active = inhibition above about 49%;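 note: CHO-Ga16 host cells challenged with agonist PEA near its EC80; 0% = agonist at EC80 plus vehicle and 100% = vehicle with no agonist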
Ga16 ag counter: calcium activation in Ga16-expressing cells, counter-screen for TAAR1 antagonist project, cell-based, fluorescence. shares compounds with TAAR1 antagonist. actives 18% (n = 2,400). activation, % at 3 µM. agonist counterscreen. AID 651953, 2012; in the data active = activation above about 12%;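 note: 0% = vehicle wells and 100% = saturating stimulus response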
TAAR1 ag counter: TAAR1 activation by candidate antagonists – cell-based, fluorescence, counter-screen for TAAR1 antagonist project | activation, % at 3 µM | actives 2% (n = 2,400) | shares compounds with TAAR1 antagonist | hTAAR1 cell line, agonist mode; in the data active = activation above about 37%;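 note: CHO cells stably expressing TAAR1 with calcium dye readout; 0% = DMSO vehicle and 100% = full agonist response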
* = called active by the depositor.

What do the screens show for `CC(C)C(=O)N1CCN(c2ccccc2NC(=S)NC(=O)/C=C/c2ccco2)CC1`?
TAAR1 antagonist: 50.8*; OXTR agonist: -1.6; TAAR1 ag: 6.2; OXTR potentiator: -4.2; V1R ag counter: -1.0; TAAR1 nonsel count: 19.4; TAAR1 antag conf: 45.7; Ga16 ag counter: 4.2; TAAR1 ag counter: 12.9

What do the screens show for `COc1ccc(C(=O)CSc2n[nH]c(-c3ccncc3)n2)cc1[N+](=O)[O-]`?
TAAR1 antagonist: 5.7; OXTR agonist: -0.2; TAAR1 ag: 0.3; OXTR potentiator: -4.6; V1R ag counter: 0.3

What do the screens show for `COc1ccccc1N1CCN(Cc2nc(N)nc(Nc3ccc(C)cc3)n2)CC1`?
TAAR1 antagonist: 8.1; OXTR agonist: -1.5; TAAR1 ag: 11.0; OXTR potentiator: -15.3; V1R ag counter: 0.2

What do the screens show for `Cc1nonc1C1CCCN1C(=O)c1cc(COc2ccc(F)cc2F)on1` (stereo not given)?
TAAR1 antagonist: -22.3; OXTR agonist: 3.2; TAAR1 ag: -0.1; OXTR potentiator: -0.6; V1R ag counter: 0.5

Results for COc1ccc(O)c(/C=N/Nc2nc(Nc3ccccc3)nc(-n3nc(C)cc3C)n2)c1 ?
TAAR1 antagonist: 58.8*; OXTR agonist: -0.6; TAAR1 ag: 13.0; OXTR potentiator: -16.2; V1R ag counter: -0.8; TAAR1 nonsel count: 37.3*; TAAR1 antag conf: 47.2; Ga16 ag counter: 7.4; TAAR1 ag counter: 2.5

Results for C/C(=N\NC(=O)C1(C)CC1(Br)Br)c1cccc(NC(=O)c2ccc(C)o2)c1 (stereo not given) ?
TAAR1 antagonist: 84.8*; OXTR agonist: 2.1; TAAR1 ag: 12.5; OXTR potentiator: -13.7; V1R ag counter: 0.9; TAAR1 nonsel count: 25.7*; TAAR1 antag conf: 72.5*; Ga16 ag counter: 11.2; TAAR1 ag counter: 39.4*

How did C#CCN(C[C@@H](CC(C)C)NC(=O)OC(C)(C)C)S(=O)(=O)c1ccc(Br)cc1F do in these assays?
TAAR1 antagonist: 50.7*; TAAR1 ag: 2.5; TAAR1 nonsel count: 16.0; TAAR1 antag conf: 15.6; Ga16 ag counter: 3.3; TAAR1 ag counter: 1.9

Results for O=C(Nc1cc(Cl)ccc1Cl)c1ccc(OC(=O)c2ccco2)cc1 ?
TAAR1 antagonist: 84.8*; OXTR agonist: -0.5; TAAR1 ag: 10.7; OXTR potentiator: -1.4; V1R ag counter: 0.8; TAAR1 nonsel count: 24.6*; TAAR1 antag conf: 36.7; Ga16 ag counter: 2.6; TAAR1 ag counter: 3.7

How did CCOc1ccc(OCCCC(=O)N2CCN(S(=O)(=O)c3ccccc3C#N)CC2)cc1 do in these assays?
TAAR1 antagonist: 60.0*; OXTR agonist: 7.4; TAAR1 ag: 25.0; OXTR potentiator: -7.8; V1R ag counter: 7.9; TAAR1 nonsel count: 18.1; TAAR1 antag conf: 33.8; Ga16 ag counter: 9.6; TAAR1 ag counter: 9.0

How did COc1ccc(NC(=O)CNC(=O)c2nn(-c3ccc(OC)c(Cl)c3)c(=O)c3ccccc23)c(OC)c1 do in these assays?
TAAR1 antagonist: 61.0*; OXTR agonist: -0.9; TAAR1 ag: 9.8; OXTR potentiator: -10.5; V1R ag counter: 4.0; TAAR1 nonsel count: 24.1*; TAAR1 antag conf: 48.6*; Ga16 ag counter: 5.8; TAAR1 ag counter: 6.8
